Laboratory results from paper PMC12079426 (RSC Advances, 2025).
Where “and” joins values, the source holds several entries; their conditions need not be identical. Equal values may be shown once.

Key:
Format in all cases: in vivo
[1] = test system: female Swiss albino mice; assay: Tail Suspension Test; conditions: percentage decrease in duration of immobility compared to disease control
Summary of the method: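 Female Swiss albino mice (20–23 g) received standard or test compound 30 min before testing. Each mouse was hung by the tail from a hook in a three-sided chamber, 50 cm above the surface. Total immobility was recorded over a 10-min session and reported as mean ± SEM.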

[2] = test system: female Swiss albino mice; assay: Acute oral toxicity study; conditions: individual mice; for Body weight Day 0: pre-administration fasting weight
Summary of the method: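 Female Swiss albino mice (20–23 g) kept at 22 ± 3 °C, 50–65% humidity, 12 h light/dark. OECD 423 stepwise design, three mice per step: 300 mg/kg, then 2000 mg/kg. Test compound was given in distilled water by oral intubation needle. Feed was withheld 3–4 h before and 2 h after dosing. Fasting weight was taken pre-dose, then on days 7 and 14.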

[3] = test system: female Swiss albino mice; assay: Forced Swim Test; conditions: percentage decrease in duration of immobility compared to disease control
Summary of the method: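 Female Swiss albino mice (20–23 g) were dosed 30 min before testing: saline 10 mL/kg (control), fluoxetine 10 mg/kg (standard), or test compound 100 mg/kg. Two 10-min swim sessions ran 24 h apart (pre-test, then test). Water was at 23 ± 1 °C, deep enough that hind legs could not touch bottom, and changed after each trial. Immobility duration reported as mean ± SEM.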

Compound	DID (%) Tail suspension test [1]	Body weight Day 7 ([2]; Step I 300 mg kg^−1 oral)	Body weight Day 14 ([2]; Step I 300 mg kg^−1 oral)	Body weight Day 0 ([2]; Step I 300 mg kg^−1 oral)	Body weight Day 7 ([2]; Step II 2000 mg kg^−1 oral)	Body weight Day 14 ([2]; Step II 2000 mg kg^−1 oral)	Body weight Day 0 ([2]; Step II 2000 mg kg^−1 oral)	DID (%) Forced swim test [3]
Cc1nn(-c2ccccc2)c(N2CCCCC2)c1/C=C/C(=O)c1ccc(-n2c3ccccc3c3ccccc32)cc1 [13a, (E)-1-(4-(9H-Carbazol-9-yl)phenyl)-3-(3-methyl-1-phenyl-5-(piperidin-1-yl)-1H-pyrazol-4-yl)prop-2-en-1-one]	5.74%	28 g and 26.5 g and 29 g	32 g and 33 g and 34.5 g	22.5 g and 21.5 g and 25 g	29.5 g and 29 g and 30 g	33 g and 32.5 g and 35 g	24 g and 23.5 g	24.92%
Cc1nn(-c2ccccc2)c(N2CCOCC2)c1/C=C/C(=O)c1ccc(-n2c3ccccc3c3ccccc32)cc1 [13b, (E)-1-(4-(9H-Carbazol-9-yl)phenyl)-3-(3-methyl-5-morpholino-1-phenyl-1H-pyrazol-4-yl)prop-2-en-1-one]	11.30%	26.5 g and 29 g and 29.5 g	32.5 g and 36 g and 34.5 g	23.5 g and 24 g	27.5 g and 30.5 g and 27 g	32 g and 34.5 g	23 g and 24.5 g and 21.5 g	23.47%
Cc1nn(-c2ccccc2)c(-n2nnc3ccccc32)c1/C=C/C(=O)c1ccc(-n2c3ccccc3c3ccccc32)cc1 [13c, (E)-3-(5-(1H-Benzo[d][1,2,3]triazol-1-yl)-3-methyl-1-phenyl-1H-pyrazol-4-yl)-1-(4-(9H-carbazol-9-yl)phenyl)prop-2-en-1-one]	34.67%	26.5 g	31 g and 30 g	22.5 g and 23.5 g and 21.5 g	28 g and 28.5 g and 29.5 g	33.5 g and 34.5 g	22 g and 23.5 g	35.63%
COc1c(/C=C/C(=O)c2ccc(-n3c4ccccc4c4ccccc43)cc2)c(C)nn1-c1ccccc1 [13d, (E)-1-(4-(9H-Carbazol-9-yl)phenyl)-3-(5-methoxy-3-methyl-1-phenyl-1H-pyrazol-4-yl)prop-2-en-1-one]	8.55%	–	–	–	–	–	–	–
Cc1nn(-c2ccccc2)c(N2CCCCC2)c1/C=C/C(=O)c1ccc(-n2ccc3ccccc32)cc1 [14a, (E)-1-(4-(1H-Indol-1-yl)phenyl)-3-(3-methyl-1-phenyl-5-(piperidin-1-yl)-1H-pyrazol-4-yl)prop-2-en-1-one]	2.58%	–	–	–	–	–	–	16.61%
Cc1nn(-c2ccccc2)c(N2CCOCC2)c1/C=C/C(=O)c1ccc(-n2ccc3ccccc32)cc1 [14b, (E)-1-(4-(1H-Indol-1-yl)phenyl)-3-(3-methyl-5-morpholino-1-phenyl-1H-pyrazol-4-yl)prop-2-en-1-one]	1.92%	–	–	–	–	–	–	2.22%
Cc1nn(-c2ccccc2)c(-n2nnc3ccccc32)c1/C=C/C(=O)c1ccc(-n2ccc3ccccc32)cc1 [14c, (E)-3-(5-(1H-Benzo[d][1,2,3]triazol-1-yl)-3-methyl-1-phenyl-1H-pyrazol-4-yl)-1-(4-(1H-indol-1-yl)phenyl)prop-2-en-1-one]	9.60%	–	–	–	–	–	–	17.90%
COc1c(/C=C/C(=O)c2ccc(-n3ccc4ccccc43)cc2)c(C)nn1-c1ccccc1 [14d, (E)-1-(4-(1H-Indol-1-yl)phenyl)-3-(5-methoxy-3-methyl-1-phenyl-1H-pyrazol-4-yl)prop-2-en-1-one]	5.57%	–	–	–	–	–	–	13.62%
Cc1nn(-c2ccccc2)c(N2CCCCC2)c1/C=C/C(=O)c1ccc(-n2cccc2)cc1 [15a, (E)-1-(4-(1H-Pyrrol-1-yl)phenyl)-3-(3-methyl-1-phenyl-5-(piperidin-1-yl)-1H-pyrazol-4-yl)prop-2-en-1-one]	4.50%	–	–	–	–	–	–	6.55%
Cc1nn(-c2ccccc2)c(N2CCOCC2)c1/C=C/C(=O)c1ccc(-n2cccc2)cc1 [15b, (E)-1-(4-(1H-Pyrrol-1-yl)phenyl)-3-(3-methyl-5-morpholino-1-phenyl-1H-pyrazol-4-yl)prop-2-en-1-one]	5.74%	–	–	–	–	–	–	11.56%
Cc1nn(-c2ccccc2)c(-n2nnc3ccccc32)c1/C=C/C(=O)c1ccc(-n2cccc2)cc1 [15c, (E)-3-(5-(1H-Benzo[d][1,2,3]triazol-1-yl)-3-methyl-1-phenyl-1H-pyrazol-4-yl)-1-(4-(1H-pyrrol-1-yl)phenyl)prop-2-en-1-one]	14.60%	–	–	–	–	–	–	22.99%
COc1c(/C=C/C(=O)c2ccc(-n3cccc3)cc2)c(C)nn1-c1ccccc1 [15d, (E)-1-(4-(1H-Pyrrol-1-yl)phenyl)-3-(5-methoxy-3-methyl-1-phenyl-1H-pyrazol-4-yl)prop-2-en-1-one]	16.24%	–	–	–	–	–	–	22.53%
CNCCC(Oc1ccc(C(F)(F)F)cc1)c1ccccc1 (stereo not shown) [Fluoxetine, reference compound]	59.67%	–	–	–	–	–	–	56.17%
